Data from paper PMC11235002 (BMJ Oncology, 2024).
“Also recorded” adds a separate entry of the source. Marks after values point to notes of the source that are not given here.

Experiments:
[1] = tested on: patients with advanced or metastatic solid tumours; experiment: Safety: treatment-emergent adverse events; format: in vivo, human
Summary of the method: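 Safety covered monotherapy Parts 1a/2, with oral tablet or capsule dosing twice daily on days 1–28 of 28-day cycles. TEAEs were graded by CTCAE v4.03, which counts malignant progression as an AE. Laboratory values, vital signs and physical examinations were also monitored. The safety population was all patients receiving ≥1 dose. DLTs were defined as grade 3–4 toxicities, urea cycle inhibition, or AUC0–12h >100 µg.h/mL.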

[2] = INCB001158 plasma pharmacokinetics; format: in vivo, human; settings: for Cmax: Cmax (mean±SD); for half-life: t1/2 (mean±SD)
urea cycle = experiment: Urea cycle inhibition monitored via orotic acid levels; format: in vivo, human
plasma arginine = experiment: Pharmacodynamics: plasma arginine concentration by LC-MS/MS; format: in vivo, human; settings: monotherapy / INCB001158 overall
syngeneic mouse models = settings: multiple syngeneic mouse models; cited from earlier work
[3] = tested on: advanced or metastatic solid tumours; experiment: Antitumour activity per RECIST v1.1; format: in vivo, human
Summary of the method: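 Part 1a monotherapy dose escalation used a standard 3+3 design, with 8 dose levels from 50 mg to 1000 mg. The test compound was given orally twice daily as tablet or capsule on days 1–28 of 28-day cycles. BOR, ORR and PFS followed RECIST v1.1, with confirmed responses unless stated otherwise. Response-evaluable patients had ≥1 dose, a baseline scan and ≥1 postbaseline scan, or qualifying discontinuation.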

T-cell = settings: in vitro; cited from earlier work
[4] = human, plasma, oral, 50 mg, Part 1a C1D1 single dose 50 mg (n=8)
[5] = human, plasma, oral, 75 mg, Part 1a C1D1 single dose 75 mg (n=7)
[6] = monotherapy dose escalation Part 1a total (n=25)
[7] = monotherapy dose escalation Part 1a total (n=30)
[8] = monotherapy dose expansion Part 2 total (n=73)
[9] = monotherapy dose expansion Part 2 total (n=77)

## C[C@H](N)C(=O)N1C[C@H](CCCB(O)O)[C@](N)(C(=O)O)C1 [INCB001158]
[1]; monotherapy 150 mg bid (n=7)
  Any irTEAE: 0 n (%)
  Colitis, irTEAE: 0 n (%)
  Constipation, any-grade TEAE: 2 (28.6) n (%)
  Decreased appetite, any-grade TEAE: 2 (28.6) n (%)
  Diarrhoea, any-grade TEAE: 1 (14.3) n (%)
  Fatigue, any-grade TEAE: 3 (42.9) n (%)
  Fatigue, grade ≥3 TEAE: 0 n (%)
  Hypoalbuminaemia, any-grade TEAE: 1 (14.3) n (%)
  Hyponatraemia, any-grade TEAE: 1 (14.3) n (%)
  Hyponatraemia, grade ≥3 TEAE: 1 (14.3) n (%)
  Malignant neoplasm progression, grade ≥3 TEAE: 0 n (%)
  Nausea, any-grade TEAE: 1 (14.3) n (%)
  Oedema peripheral, any-grade TEAE: 1 (14.3) n (%)
  Vomiting, any-grade TEAE: 0 n (%)
[1]; monotherapy 150 mg two times per day, one DLT
  DLT: treatment-related grade 2 malaise
[1]; monotherapy (8 patients)
  TEAEs leading to INCB001158 discontinuation: 7.5%
[1]; monotherapy (10 patients), none considered related to INCB001158
  fatal TEAEs: 9.3%
[1]; monotherapy (33 patients)
  TEAEs leading to INCB001158 dose interruption: 30.8%
[1]; monotherapy (36 patients)
  Serious TEAEs: 33.6%
[1]; monotherapy (N=107)
  patients with grade ≥3 TEAEs: 45.8%
[1]; monotherapy (n=10/107)
  INCB001158-related fatigue: 9.3%
  INCB001158-related nausea: 9.3%
[1]; monotherapy Parts 1a/2
  TEAEs grade 1/2 in severity: 54.2%
[1]; monotherapy Total (N=107)
  ALT increased, any-grade TEAE: 5 (4.7) n (%)
  AST increased, any-grade TEAE: 10 (9.3) n (%)
  Abdominal pain, any-grade TEAE: 18 (16.8) n (%)
  Abdominal pain, grade ≥3 TEAE: 6 (5.6) n (%)
  Anaemia, any-grade TEAE: 17 (15.9) n (%)
  Anaemia, grade ≥3 TEAE: 6 (5.6) n (%)
  Any TEAE: 102 (95.3) n (%)
  Any grade ≥3 TEAE: 49 (45.8) n (%)
  Any irTEAE: 1 (0.9) n (%)
  Colitis, irTEAE: 1 (0.9) n (%)
  Constipation, any-grade TEAE: 23 (21.5) n (%)
  Decreased appetite, any-grade TEAE: 21 (19.6) n (%)
  Diarrhoea, any-grade TEAE: 6 (5.6) n (%)
  Fatigue, any-grade TEAE: 30 (28.0) n (%)
  Fatigue, grade ≥3 TEAE: 6 (5.6) n (%)
  Hypoalbuminaemia, any-grade TEAE: 7 (6.5) n (%)
  Hyponatraemia, any-grade TEAE: 7 (6.5) n (%)
  Hyponatraemia, grade ≥3 TEAE: 3 (2.8) n (%)
  Malignant neoplasm progression, grade ≥3 TEAE: 5 (4.7) n (%)
  Nausea, any-grade TEAE: 24 (22.4) n (%)
  Oedema peripheral, any-grade TEAE: 16 (15.0) n (%)
  Vomiting, any-grade TEAE: 14 (13.1) n (%)
[1]; monotherapy and combination with pembrolizumab
  tolerability: generally well tolerated
[1]; monotherapy, safety-evaluable population
  patients with INCB001158-related TEAEs: 43 n
[1]; monotherapy, one patient, led to discontinuation
  immune-related TEAE of colitis: 0.9%
[1]; monotherapy, one patient, recovered/resolved
  serious INCB001158-related TEAE: grade 3 adrenal haemorrhage
[1]; up to 150 mg two times per day
  maximum tolerated dose: No maximum tolerated dose was reached
[2]; after multiple oral administrations, 50 mg to 150 mg two times per day
  dose proportionality of plasma exposure (Cmax, AUC): increased approximately dose proportionally
[2]; human, plasma, oral, 50 mg
  AUC(0-inf): 8860 ± 3810 ng·h/mL
[2]; [4]
  Cmax: 795 ± 259 ng/mL
  half-life: 5.5 ± 1.4 h
[2]; [5]
  Cmax: 1350 ± 379 ng/mL
  half-life: 5.3 ± 1 h
[2]; monotherapy, from predose PK samples
  time to steady state: < 1 week
Urea cycle; 150 mg two times per day, highest dose level tested, no symptomatic nor clinically significant urea cycle inhibition
  orotic acid levels: apparent increase in orotic acid levels
Urea cycle; monotherapy, all asymptomatic
  patients with urinary orotic acid levels >10× the upper limit of normal: four
Plasma arginine
  plasma arginine change on treatment: dose-dependently increased; also recorded: dose-dependent increase in plasma arginine
Syngeneic mouse models
  tumour growth: reduced tumour growth
[3]; monotherapy 100 mg two times per day, Part 2 (n=73), one patient, urothelial cancer
  confirmed partial response: 1.4%
[3]; monotherapy dose escalation Part 1a (n=25)
  objective response: No patient in the monotherapy cohort had an objective response
[3]; monotherapy dose escalation Part 1a (n=25), five patients
  BOR of stable disease: 20.0%
[3]; [6]
  BOR: CR: 0 n (%)
  BOR: NE: 1 (4.0) n (%)
  BOR: PD: 19 (76.0) n (%)
  BOR: PR: 0 n (%)
  BOR: SD: 5 (20.0) n (%)
  ORR: 0 (0 to 13.7) n (%) (95% CI)
[3]; [7]
  PFS events: 21 (70.0) n (%)
  PFS, median (95% CI): 1.8 (1.8 to 1.9) mo
[3]; [8]
  BOR: CR: 0 n (%)
  BOR: Missing: 10 (13.7) n (%)
  BOR: NE: 3 (4.1) n (%)
  BOR: PD: 37 (50.7) n (%)
  BOR: SD: 22 (30.1) n (%)
  ORR: 1 (1.4) (0 to 7.4) n (%) (95% CI)
[3]; monotherapy dose expansion Part 2 total (n=73), well-differentiated urothelial cancer
  BOR: PR: 1 (1.4)† n (%)
[3]; [9]
  PFS events: 58 (75.3) n (%)
  PFS, median (95% CI): 1.9 (1.8 to 2.1) mo
T-cell
  T-cell immunosuppression: reversed T-cell immunosuppression in vitro
